pIC50: −log10 of the molar value. Values after ≈ are worked out from the molar mass of the structure shown.
What was measured:
[1] = tested on: Receptor-type tyrosine-protein kinase FLT3 (Homo sapiens), P36888 [UNDEFINED MUTATION]; assay: Inhibition of FLT3 ITD mutant (unknown origin) using TAMRA-Src- tide as substrate at 12.5 uM after 1 hr by fluorescence polarization assay relative to control
How it was run: (§1)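 FLT3-ITD kinase inhibition by fluorescence polarization IMAP assay; each compound tested at 12.5 and 1.25 μM; percent inhibition, average of two parallel measurements.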

[2] = tested on: Receptor-type tyrosine-protein kinase FLT3 (Homo sapiens), P36888 [UNDEFINED MUTATION]; assay: Inhibition of FLT3 ITD mutant (unknown origin) using TAMRA-Src- tide as substrate at 1.25 uM after 1 hr by fluorescence polarization assay relative to control; how it was run: as §1
[3] = Aqueous solubility in pH 7.4 phosphate buffer at 120 uM after 24 hrs by HPLC method; assay type: physicochemical
[4] = Aqueous solubility in pH 5.5 phosphate buffer at 120 uM after 24 hrs by HPLC method; assay type: physicochemical; settings: phosphate buffer, pH 5.5
[5] = Lipophilicity, chromatographic hydrophobicity index of the compound at pH 7.4 by HPLC method; assay type: physicochemical; settings: buffer
How it was run: (§2)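 RP-HPLC with buffer/acetonitrile gradient elution; CHI profile at starting pH 10.5, 7.4, 5.5 and 1.2; values given as average of the compound group.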

[6] = Lipophilicity, chromatographic hydrophobicity index of the compound at pH 5.5 by HPLC method; assay type: physicochemical; settings: buffer; how it was run: as §2
[7] = Lipophilicity, chromatographic hydrophobicity index of the compound at pH 1.2 by HPLC method; assay type: physicochemical; settings: buffer; how it was run: as §2
[8] = buffer, pH 10.5
MV4-11 = assay: Antiproliferative activity against human MV4-11 cells after 72 hrs by Celltiter-Glo luminescent cell viability assay; assay type: functional, cell-based; settings: MV4-11, 72 h
How it was run: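 MV4-11 leukaemia cells, 72 h proliferation assay, luminescence read-out; IC50 determined from concentration–response.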

Chain of Receptor-type tyrosine-protein kinase FLT3 (Homo sapiens), P36888 [UNDEFINED MUTATION] (P36888 whole entry, looked up, change not shown): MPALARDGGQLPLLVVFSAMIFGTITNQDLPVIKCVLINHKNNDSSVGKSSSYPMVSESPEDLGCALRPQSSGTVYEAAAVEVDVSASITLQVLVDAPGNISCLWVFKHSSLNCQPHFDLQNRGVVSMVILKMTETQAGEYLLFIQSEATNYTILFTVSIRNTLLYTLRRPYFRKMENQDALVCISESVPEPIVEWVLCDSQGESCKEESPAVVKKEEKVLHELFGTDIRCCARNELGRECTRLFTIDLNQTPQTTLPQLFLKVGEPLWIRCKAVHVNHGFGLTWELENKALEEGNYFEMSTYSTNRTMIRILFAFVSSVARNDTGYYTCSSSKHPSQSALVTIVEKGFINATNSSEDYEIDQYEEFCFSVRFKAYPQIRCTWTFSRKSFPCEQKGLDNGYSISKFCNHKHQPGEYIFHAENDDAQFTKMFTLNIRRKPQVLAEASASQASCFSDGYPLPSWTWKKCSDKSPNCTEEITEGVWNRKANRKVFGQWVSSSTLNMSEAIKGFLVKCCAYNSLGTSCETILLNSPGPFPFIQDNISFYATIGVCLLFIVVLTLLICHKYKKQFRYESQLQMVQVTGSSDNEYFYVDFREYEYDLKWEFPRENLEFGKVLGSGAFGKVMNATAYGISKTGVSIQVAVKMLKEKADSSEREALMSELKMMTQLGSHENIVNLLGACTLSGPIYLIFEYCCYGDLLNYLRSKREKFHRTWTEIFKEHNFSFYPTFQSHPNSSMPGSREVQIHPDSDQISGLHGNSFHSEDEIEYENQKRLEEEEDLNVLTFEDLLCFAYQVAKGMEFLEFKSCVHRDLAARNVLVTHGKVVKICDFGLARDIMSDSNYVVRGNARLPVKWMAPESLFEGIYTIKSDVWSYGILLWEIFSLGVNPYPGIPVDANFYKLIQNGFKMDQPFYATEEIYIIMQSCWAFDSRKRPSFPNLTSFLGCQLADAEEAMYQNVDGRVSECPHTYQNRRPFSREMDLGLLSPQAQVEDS

Row | SMILES | inhibition [1] [%] | inhibition [2] [%] | solubility at 24 h, 120 µM [3] [µM] | solubility at 24 h, 120 µM [4] [µM] | CHI [5] | CHI [6] | CHI [7] | CHI [8] | pIC50 (MV4-11)
1 | COC(=O)CC[C@H](NC(=O)c1ccc2c(c1)/C(=C/c1[nH]c(C)c(C(=O)N[C@@H](CCC(=O)OC)C(=O)OC)c1C)C(=O)N2)C(=O)OC | 80.5 | 41.9 | < 5 | < 5 | 65 | 65 | 65 | 65 | 
2 | COC(=O)[C@H](Cc1ccccc1)NC(=O)c1ccc2c(c1)/C(=C/c1[nH]c(C)c(C(=O)N[C@H](Cc3ccccc3)C(=O)OC)c1C)C(=O)N2 | 67.7 | 35.4 |  |  |  |  |  |  | 5.48
3 | COC(=O)CC[C@@H](NC(=O)c1ccc2c(c1)/C(=C/c1[nH]c(C)c(C(=O)N[C@@H](Cc3ccccc3)C(=O)O)c1C)C(=O)N2)C(=O)OC | > 100 | 67.7 |  |  |  |  |  |  | 
4 | COC(=O)CC[C@@H](NC(=O)c1c(C)[nH]c(/C=C2\C(=O)Nc3ccc(C(=O)N[C@@H](Cc4ccccc4)C(=O)O)cc32)c1C)C(=O)OC | > 100 | 90.9 |  |  |  |  |  |  | 
5 | COC(=O)CC[C@H](NC(=O)c1ccc2c(c1)/C(=C/c1[nH]c(C)c(C(=O)N[C@H](CCC(=O)OC)C(=O)OC)c1C)C(=O)N2)C(=O)OC | 81.9 | 43.2 |  |  |  |  |  |  | 
6 | Cc1[nH]c(/C=C2\C(=O)Nc3ccc(C(=O)N[C@@H](Cc4ccccc4)C(=O)O)cc32)c(C)c1C(=O)O | > 100 | 97.4 | ≥ 120 | < 5 | 32 | 41 | 63 | 24 | 
7 | COC(=O)[C@@H](Cc1ccccc1)NC(=O)c1c(C)[nH]c(/C=C2\C(=O)Nc3ccc(C(=O)N[C@@H](Cc4ccccc4)C(=O)O)cc32)c1C | > 100 | 93.5 |  |  |  |  |  |  | 
8 | Cc1[nH]c(/C=C2\C(=O)Nc3ccc(C(=O)O)cc32)c(C)c1C(=O)N[C@H](Cc1ccccc1)C(=O)O | > 100 | 87 |  |  |  |  |  |  | 
9 | CCOC(=O)c1c(C)[nH]c(/C=C2\C(=O)Nc3ccc(C(=O)N[C@@H](CCC(=O)OC)C(=O)OC)cc32)c1C | 76.7 | 30.2 | < 1 | < 1 | 84 | 84 | 84 | 84 | 
10 | COC(=O)[C@H](Cc1ccccc1)NC(=O)c1ccc2c(c1)/C(=C/c1[nH]c(C)c(C(=O)N[C@H](Cc3ccccc3)C(=O)O)c1C)C(=O)N2 | > 100 | 89.6 |  |  |  |  |  |  | 4.74
11 | COC(=O)CC[C@@H](NC(=O)c1ccc2c(c1)/C(=C/c1[nH]c(C)c(C(=O)N[C@@H](Cc3ccccc3)C(=O)OC)c1C)C(=O)N2)C(=O)OC | 49.6 | 8.2 |  |  |  |  |  |  | 4.77
12 | Cc1[nH]c(/C=C2\C(=O)Nc3ccc(C(=O)N[C@H](Cc4ccccc4)C(=O)O)cc32)c(C)c1C(=O)O | > 100 | 87.1 |  |  |  |  |  |  | 
13 | COC(=O)c1ccc2c(c1)/C(=C/c1[nH]c(C)c(C(=O)N[C@H](Cc3ccccc3)C(=O)O)c1C)C(=O)N2 | > 100 | 91 |  |  |  |  |  |  | 5.41
14 | COC(=O)[C@@H](Cc1ccccc1)NC(=O)c1c(C)[nH]c(/C=C2\C(=O)Nc3ccc(C(=O)N[C@H](Cc4ccccc4)C(=O)O)cc32)c1C | > 100 | 66.4 |  |  |  |  |  |  | 
15 | CCOC(=O)c1c(C)[nH]c(/C=C2\C(=O)Nc3ccc(C(=O)N[C@H](Cc4ccccc4)C(=O)OC)cc32)c1C | 92.2 | 61.3 |  |  |  |  |  |  | 5.89
16 | COC(=O)[C@@H](Cc1ccccc1)NC(=O)c1ccc2c(c1)/C(=C/c1[nH]c(C)c(C(=O)N[C@H](Cc3ccccc3)C(=O)OC)c1C)C(=O)N2 | 85.8 | 35.4 |  |  |  |  |  |  | 5.54
17 | COC(=O)CC[C@@H](NC(=O)c1c(C)[nH]c(/C=C2\C(=O)Nc3ccc(C(=O)OC)cc32)c1C)C(=O)OC | 93.5 | 88.3 |  |  |  |  |  |  | 5.89
18 | CCOC(=O)c1c(C)[nH]c(/C=C2\C(=O)Nc3ccc(C(=O)N[C@H](Cc4ccccc4)C(=O)O)cc32)c1C | 96.2 | 47 |  |  |  |  |  |  | 
19 | Cc1[nH]c(/C=C2\C(=O)Nc3ccc(C(=O)N[C@H](Cc4ccccc4)C(=O)O)cc32)c(C)c1C(=O)N[C@H](Cc1ccccc1)C(=O)O | > 100 | 76.8 |  |  |  |  |  |  | 

Second part, the compound after the results:

Row | inhibition [1] [%] | inhibition [2] [%] | solubility at 24 h, 120 µM [3] [µM] | solubility at 24 h, 120 µM [4] [µM] | CHI [5] | CHI [6] | CHI [7] | CHI [8] | pIC50 (MV4-11) | SMILES
20 | 94.8 | 18.6 |  |  |  |  |  |  |  | COC(=O)[C@H](Cc1ccccc1)NC(=O)c1c(C)[nH]c(/C=C2\C(=O)Nc3ccc(C(=O)N[C@H](Cc4ccccc4)C(=O)O)cc32)c1C
21 | > 100 | 70.3 |  |  |  |  |  |  |  | COC(=O)CC[C@H](NC(=O)c1ccc2c(c1)/C(=C/c1[nH]c(C)c(C(=O)N[C@H](Cc3ccccc3)C(=O)O)c1C)C(=O)N2)C(=O)OC
22 | 63.8 | 37.9 |  |  |  |  |  |  | 5.80 | COC(=O)CC[C@@H](NC(=O)c1c(C)[nH]c(/C=C2\C(=O)Nc3ccc(C(=O)N[C@H](Cc4ccccc4)C(=O)OC)cc32)c1C)C(=O)OC
23 | 78 | 31.5 |  |  |  |  |  |  | < 4.52 | COC(=O)CC[C@H](NC(=O)c1ccc2c(c1)/C(=C/c1[nH]c(C)c(C(=O)N[C@H](Cc3ccccc3)C(=O)OC)c1C)C(=O)N2)C(=O)OC
24 | 27.5 | 76.7 |  |  |  |  |  |  | 6.22 | COC(=O)[C@@H](Cc1ccccc1)NC(=O)c1ccc2c(c1)/C(=C/c1[nH]c(C)c(C(=O)O)c1C)C(=O)N2
25 | > 100 | 100 | ≥ 120 | 110 (≈ 52.1 µg/mL) | 29 | 35 | 61 | 24 |  | Cc1[nH]c(/C=C2\C(=O)Nc3ccc(C(=O)O)cc32)c(C)c1C(=O)N[C@@H](Cc1ccccc1)C(=O)O
26 | 88.4 | 35.3 |  |  |  |  |  |  | 5.49 | COC(=O)CC[C@H](NC(=O)c1c(C)[nH]c(/C=C2\C(=O)Nc3ccc(C(=O)N[C@H](Cc4ccccc4)C(=O)OC)cc32)c1C)C(=O)OC
27 | > 100 | 73 |  |  |  |  |  |  |  | COC(=O)CC[C@@H](NC(=O)c1ccc2c(c1)/C(=C/c1[nH]c(C)c(C(=O)N[C@H](Cc3ccccc3)C(=O)O)c1C)C(=O)N2)C(=O)OC
28 | 94.8 | 92.3 | ≥ 120 | ≥ 120 | 57 | 55 | 51 |  | > 8.00 | CCN(CC)CCNC(=O)c1c(C)[nH]c(/C=C2\C(=O)Nc3ccc(F)cc32)c1C [SUNITINIB]
29 | 79.3 | 3.1 |  |  |  |  |  |  |  | CCOC(=O)c1c(C)[nH]c(/C=C2\C(=O)Nc3ccc(C(=O)N[C@H](CCC(=O)OC)C(=O)OC)cc32)c1C
30 | > 100 | 104 |  |  |  |  |  |  |  | Cc1[nH]c(/C=C2\C(=O)Nc3ccc(C(=O)N[C@@H](Cc4ccccc4)C(=O)O)cc32)c(C)c1C(=O)N[C@H](Cc1ccccc1)C(=O)O
31 | 32.8 | 12.1 |  |  |  |  |  |  | 4.99 | COC(=O)CC[C@@H](NC(=O)c1ccc2c(c1)/C(=C/c1[nH]c(C)c(C(=O)N[C@H](Cc3ccccc3)C(=O)OC)c1C)C(=O)N2)C(=O)OC
32 | 94.8 | 53.5 |  |  |  |  |  |  | 4.60 | COC(=O)CC[C@@H](NC(=O)c1c(C)[nH]c(/C=C2\C(=O)Nc3ccc(C(=O)N[C@@H](Cc4ccccc4)C(=O)OC)cc32)c1C)C(=O)OC
33 | 80.6 | 47 |  |  |  |  |  |  | 6.52 | COC(=O)c1ccc2c(c1)/C(=C/c1[nH]c(C)c(C(=O)N[C@H](Cc3ccccc3)C(=O)OC)c1C)C(=O)N2
34 | > 100 | 90.9 | 20 (≈ 10 µg/mL) | < 5 | 60 | 61 | 86 | 58 |  | CCOC(=O)c1c(C)[nH]c(/C=C2\C(=O)Nc3ccc(C(=O)N[C@@H](Cc4ccccc4)C(=O)O)cc32)c1C
35 | > 100 | 98.7 | ≥ 120 | 60 (≈ 37.8 µg/mL) | 50 | 50 | 68 | 47 |  | COC(=O)CC[C@H](NC(=O)c1c(C)[nH]c(/C=C2\C(=O)Nc3ccc(C(=O)N[C@@H](Cc4ccccc4)C(=O)O)cc32)c1C)C(=O)OC
36 | > 100 | 39.2 |  |  |  |  |  |  |  | COC(=O)CC[C@@H](NC(=O)c1c(C)[nH]c(/C=C2\C(=O)Nc3ccc(C(=O)N[C@H](Cc4ccccc4)C(=O)O)cc32)c1C)C(=O)OC
37 | > 100 | 28.9 |  |  |  |  |  |  | 4.71 | COC(=O)[C@@H](Cc1ccccc1)NC(=O)c1ccc2c(c1)/C(=C/c1[nH]c(C)c(C(=O)N[C@H](Cc3ccccc3)C(=O)O)c1C)C(=O)N2
38 | 70.3 | 29 |  |  |  |  |  |  | 5.60 | COC(=O)[C@H](Cc1ccccc1)NC(=O)c1c(C)[nH]c(/C=C2\C(=O)Nc3ccc(C(=O)N[C@H](Cc4ccccc4)C(=O)OC)cc32)c1C
39 | > 100 | 93.5 |  |  |  |  |  |  |  | COC(=O)CC[C@@H](NC(=O)c1c(C)[nH]c(/C=C2\C(=O)Nc3ccc(C(=O)O)cc32)c1C)C(=O)OC
40 | 70.3 | 80.4 |  |  |  |  |  |  |  | COC(=O)CC[C@H](NC(=O)c1c(C)[nH]c(/C=C2\C(=O)Nc3ccc(C(=O)N[C@H](CCC(=O)OC)C(=O)OC)cc32)c1C)C(=O)OC
41 | > 100 | 97.4 |  |  |  |  |  |  |  | COC(=O)[C@@H](Cc1ccccc1)NC(=O)c1c(C)[nH]c(/C=C2\C(=O)Nc3ccc(C(=O)O)cc32)c1C

— ChEMBL document CHEMBL4190404, “Synthesis and characterization of amino acid substituted sunitinib analogues for the treatment of AML” (Bioorg Med Chem Lett, 2018)
